# Measured values from ChEMBL document CHEMBL5608187, “Discovery of pyridoquinoxaline-based new P-gp inhibitors as coadjutant against Multi Drug Resistance in cancer” (Eur J Med Chem, 2024).
# What was measured:
# Format in all cases: cell-based
# [1] = biological target: T1, ATP-dependent translocase ABCB1 (Homo sapiens, UniProt P08183); assay: Inhibition of P-gp in human A498 cells assessed as increase in green fluorescence intensity at 0.1 to 10 uM incubated for 15 mins followed by incubation with EFFLUX-ID Green Detection Reagent and Hoeschst-33342 dye and measured after 30 mins by fluorescence analysis; settings: a498, 0.25 h, dose 0.1-10 µM
# In short: (§1)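 5000 cells/well in phenol-red-free medium plated 24 h before; compounds 0.1, 1, 10 µM for 15 min, then EFLUXX-ID Green reagent (1:200) plus Hoechst-33342 1 µg/mL, 30 min 37 °C. Widefield imaging; median green intensity from 250 cells per well normalized to untreated wells. Mean ± SD of three wells; one-tailed t-test.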
# [2] = biological target: T1, ATP-dependent translocase ABCB1; assay: Inhibition of P-gp in human HCT-15 cells assessed as increase in green fluorescence intensity at 0.1 to 10 uM incubated for 15 mins followed by incubation with EFFLUX-ID Green Detection Reagent and Hoeschst-33342 dye and measured after 30 mins by fluorescence analysis; settings: hct-15, 0.25 h, dose 0.1-10 µM; in short: as §1
# [3] = biological target: T1, ATP-dependent translocase ABCB1; assay: Inhibition of P-gp in human HT1197 cells assessed as increase in green fluorescence intensity at 0.1 to 10 uM incubated for 15 mins followed by incubation with EFFLUX-ID Green Detection Reagent and Hoeschst-33342 dye and measured after 30 mins by fluorescence analysis; settings: ht1197, 0.25 h, dose 0.1-10 µM; in short: as §1
# [4] = biological target: T1, ATP-dependent translocase ABCB1; assay: Inhibition of P-gp in human CAKI-2 cells assessed as increase in green fluorescence intensity at 0.1 to 10 uM incubated for 15 mins followed by incubation with EFFLUX-ID Green Detection Reagent and Hoeschst-33342 dye and measured after 30 mins by fluorescence analysis; settings: caki-2, 0.25 h, dose 0.1-10 µM; in short: as §1
# T1 sequence (P08183 whole entry): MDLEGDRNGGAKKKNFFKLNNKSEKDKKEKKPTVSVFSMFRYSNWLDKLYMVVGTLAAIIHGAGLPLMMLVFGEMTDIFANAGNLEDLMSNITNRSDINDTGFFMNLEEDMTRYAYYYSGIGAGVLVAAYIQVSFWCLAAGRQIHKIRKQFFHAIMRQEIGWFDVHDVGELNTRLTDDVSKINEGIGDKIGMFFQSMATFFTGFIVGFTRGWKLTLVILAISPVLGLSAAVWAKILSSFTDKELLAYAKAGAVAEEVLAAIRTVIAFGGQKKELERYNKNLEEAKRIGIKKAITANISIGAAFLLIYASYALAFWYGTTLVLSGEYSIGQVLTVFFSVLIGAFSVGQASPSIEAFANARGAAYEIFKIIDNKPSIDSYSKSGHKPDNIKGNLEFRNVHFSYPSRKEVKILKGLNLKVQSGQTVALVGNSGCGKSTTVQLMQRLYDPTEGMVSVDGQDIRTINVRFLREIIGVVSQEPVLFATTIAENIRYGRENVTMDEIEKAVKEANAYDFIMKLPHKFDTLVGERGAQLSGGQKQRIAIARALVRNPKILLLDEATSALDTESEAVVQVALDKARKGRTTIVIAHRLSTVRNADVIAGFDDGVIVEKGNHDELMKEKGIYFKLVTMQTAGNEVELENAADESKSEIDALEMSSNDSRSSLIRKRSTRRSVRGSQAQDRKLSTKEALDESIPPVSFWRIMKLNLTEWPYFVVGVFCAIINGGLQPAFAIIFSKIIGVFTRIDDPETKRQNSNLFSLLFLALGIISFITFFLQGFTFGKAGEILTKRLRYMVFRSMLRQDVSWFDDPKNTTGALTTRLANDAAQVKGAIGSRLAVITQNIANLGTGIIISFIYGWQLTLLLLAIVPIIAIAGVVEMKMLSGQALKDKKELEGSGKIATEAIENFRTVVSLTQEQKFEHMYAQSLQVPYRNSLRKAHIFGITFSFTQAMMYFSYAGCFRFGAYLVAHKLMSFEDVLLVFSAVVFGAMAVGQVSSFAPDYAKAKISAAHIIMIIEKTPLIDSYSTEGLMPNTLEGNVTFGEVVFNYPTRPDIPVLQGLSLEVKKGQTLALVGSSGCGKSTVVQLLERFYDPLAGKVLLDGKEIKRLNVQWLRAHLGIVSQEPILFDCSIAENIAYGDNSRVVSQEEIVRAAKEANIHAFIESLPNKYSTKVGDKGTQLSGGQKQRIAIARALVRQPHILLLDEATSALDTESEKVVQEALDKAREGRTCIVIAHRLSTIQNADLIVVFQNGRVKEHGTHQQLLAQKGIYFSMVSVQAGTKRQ
SMILES,inhibition (INH) [1],inhibition (INH) [2],inhibition (INH) [3],inhibition (INH) [4]
COc1ccc(NC(=O)c2ccccc2OCc2nc3cc4cccnc4cc3nc2COc2ccccc2C(=O)Nc2ccc(OC)cc2)cc1,Not Active,Active,Active,Active
O=C(Nc1ccc(Cl)c(Cl)c1)c1ccccc1OCc1nc2cc3cccnc3cc2nc1COc1ccccc1C(=O)Nc1ccc(Cl)c(Cl)c1,Not Active,Active,Active,Active
COC(=O)c1ccc(OCc2nc3cc4cccnc4cc3nc2COc2ccc(C(=O)OC)cc2OC)c(OC)c1,Not Active,Active,Active,Active
COC(=O)c1ccccc1SCc1nc2cc3cccnc3cc2nc1CSc1ccccc1C(=O)OC,Not Active,Active,Active,Active
COc1cc(NC(=O)c2cc(Cl)ccc2OCc2nc3cc4cccnc4cc3nc2COc2ccc(Cl)cc2C(=O)Nc2cc(OC)c(OC)c(OC)c2)cc(OC)c1OC,Not Active,Active,Active,Active
COc1cc(NC(=O)c2cc(Cl)ccc2OCc2nc3cc4cccnc4cc3nc2COc2ccc(Cl)cc2C(=O)Nc2cc(OC)cc(OC)c2)cc(OC)c1,Not Active,Active,Active,Active
COc1ccc(NC(=O)c2cc(Cl)ccc2OCc2nc3cc4cccnc4cc3nc2COc2ccc(Cl)cc2C(=O)Nc2ccc(OC)cc2)cc1,Not Active,Active,Active,Active
N#Cc1ccc(OCc2nc3cc4cccnc4cc3nc2COc2ccc(C#N)cc2)cc1,Not Active,Active,Active,Active
